Measured values published in ChEMBL document CHEMBL1122780, “Trequinsin, a potent new antihypertensive vasodilator in the series of 2-(arylimino)-3-alkyl-9,10-dimethoxy-3,4,6,7-tetrahydro-2H-py rim ido [6,1-a]isoquinolin-4-ones” (J Med Chem, 1984).

How the values were obtained:
[1] = tested on: Felis catus; experiment: Dose estimated to produce 25 mm Hg fall in mean systemic blood pressure of anesthetized cat at 10 min after administration; assay type: functional
[2] = tested on: Rattus norvegicus; experiment: Difference in systolic blood pressure of SH rats observed prior to the first application and 2 hr after the fifth application at the oral dose of 5 mg/kg was expressed as Delta BP; assay type: functional, Artery
How it was run: (§1)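 Male spontaneously hypertensive rats (Wistar–Okamoto, 250–300 g, 12–16 weeks), conscious. Dosed orally once daily for 5 days in 0.9% NaCl or 0.5% carboxymethylcellulose (10 mL/kg); vehicle control group. Rats warmed at 37–38 °C for 10 min, then systolic pressure taken by tail-cuff (piezoelectric pulse detection). ΔBP = pre-first-dose minus 2 h after fifth dose; mean ± SEM, six animals.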

[3] = tested on: Rattus norvegicus; experiment: Difference in systolic blood pressure of SH rats observed prior to the first application and 2 hr after the fifth application at the oral dose of 25 mg/kg was expressed as Delta BP; assay type: functional, Artery; how it was run: as §1
[4] = Compound was tested for toxicity in mice after intraperitoneal administration; assay type: organism-based; settings: mouse, in vivo, ip
How it was run: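 Mice (18–22 g), either sex. Compound dissolved in distilled water or suspended in 0.5% (carboxymethyl)cellulose and given ip at 10, 30, 100, 300 and 1000 mg/kg, 1 mL/100 g body weight. Animals observed for 48 h; approximate LD50 calculated by the Campbell and Richter method.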

[5] = tested on: Felis catus; experiment: Blood pressure lowering activity in anesthetized cats after intravenous administration of […] of compound; assay type: functional
[6] = tested on: Rattus norvegicus; experiment: Delta BP refers to difference in systolic blood pressure of SH rats observed prior to the first application and 2 hr after the fifth application at the oral dose of 3 mg/kg; assay type: functional, Artery; how it was run: as §1
[7] = tested on: Rattus norvegicus; experiment: Difference in systolic blood pressure of SH rats observed prior to the first application and 2 hr after the fifth application at the oral dose of 10 mg/kg was expressed as Delta BP; assay type: functional, Artery; how it was run: as §1

| SMILES | ED25 [1] [mg/kg] | other results |
| --- | --- | --- |
| CCc1cccc(C(C)C)c1Nc1cc2n(c(=O)n1)CCc1cc(OC)c(OC)cc1-2.Cl | 3 | – |
| COc1cc2c(cc1OC)-c1cc(=Nc3c(C)cccc3C(C)C)n(C)c(=O)n1CC2.Cl | 1 | Delta blood pressure [2]: 0 mmHg |
| COc1cc2c(cc1OC)-c1cc(Nc3ccccc3Cl)nc(=O)n1CC2.Cl | 1.4 | Delta blood pressure [3]: 0 mmHg |
| COc1cc2c(cc1OC)-c1cc(=Nc3ccc(C)cc3C)n(C)c(=O)n1CC2.Cl | 10 | – |
| COc1cc2c(cc1OC)-c1cc(Nc3c(C)cccc3C(C)(C)C)nc(=O)n1CC2.Cl | 1.8 | Delta blood pressure [3]: 0 mmHg |
| CCn1c(=Nc2c(C)cc(C)cc2C)cc2n(c1=O)CCc1cc(OC)c(OC)cc1-2.Cl | 0.1 | LD50 [4]: 65 mg/kg; ED25 [5]: 0.025 mg/kg; Delta blood pressure [2]: -20 mmHg |
| CCc1cccc(C(C)CC)c1N=c1cc2n(c(=O)n1C)CCc1cc(OC)c(OC)cc1-2.Cl (centres undefined) | 3.5 | Delta blood pressure [3]: -20 mmHg |
| COc1cc2c(cc1OC)-c1cc(N(C)c3c(C)cc(C)cc3C)nc(=O)n1CC2.Cl | 0.03 | LD50 [4]: 27 mg/kg; ED25 [5]: 0.03 mg/kg; Delta blood pressure [2]: -45 mmHg |
| COc1cc(Nc2cc3n(c(=O)n2)CCc2cc(OC)c(OC)cc2-3)cc(OC)c1.Cl | 3.4 | – |
| COc1cc2c(cc1OC)-c1cc(Nc3cc(OC)c(OC)c(OC)c3)nc(=O)n1CC2.Cl | 0.8 | – |
| COc1cc2c(cc1OC)-c1cc(Nc3c(Cl)cc(Cl)cc3Cl)nc(=O)n1CC2.Cl | 0.5 | – |
| COc1cc2c(cc1OC)-c1cc(Nc3ccc(C)c(Cl)c3Cl)nc(=O)n1CC2.Cl | 5 | Delta blood pressure [3]: -19 mmHg |
| COc1cc2c(cc1OC)-c1cc(Nc3c(C)cc(C)cc3C)nc(=O)n1CC2.Cl | 0.2 | LD50 [4]: 82.5 mg/kg; ED25 [5]: 0.2 mg/kg; Delta blood pressure [2]: -37 mmHg |
| COc1cc2c(cc1OC)-c1cc(=Nc3c(C)cc(C)cc3C)n(CP(C)(C)=O)c(=O)n1CC2.Cl | 0.1 | LD50 [4]: 65 mg/kg; ED25 [5]: 0.5 mg/kg; Delta blood pressure [2]: -33 mmHg |
| COc1cc2c(cc1OC)-c1cc(Nc3c(C)cccc3C(C)C)nc(=O)n1CC2.Cl | 2.2 | – |
| COc1cc2c(cc1OC)-c1cc(=Nc3c(F)cccc3F)n(CP(C)(C)=O)c(=O)n1CC2.Cl | 0.4 | Delta blood pressure [3]: 0 mmHg |
| CCOc1ccccc1Nc1cc2n(c(=O)n1)CCc1cc(OC)c(OC)cc1-2.Cl | 1.2 | Delta blood pressure [3]: -27 mmHg |
| CCOc1ccc(Nc2cc3n(c(=O)n2)CCc2cc(OC)c(OC)cc2-3)cc1.Cl | 50 | – |
| COc1cc2c(cc1OC)-c1cc(Nc3c(F)cccc3F)nc(=O)n1CC2 | 3.5 | Delta blood pressure [3]: 0 mmHg |
| COc1cc2c(cc1OC)-c1cc(=Nc3c(C)cccc3C)n(C)c(=O)n1CC2 | 3.5 | – |
| CCN(c1cc2n(c(=O)n1)CCc1cc(OC)c(OC)cc1-2)c1c(C)cc(C)cc1C | 0.025 | LD50 [4]: 65 mg/kg; Delta blood pressure [6]: -13 mmHg; ED25 [5]: 0.1 mg/kg |
| COc1cc2c(cc1OC)-c1cc(Nc3ccc(Cl)cc3Cl)nc(=O)n1CC2 | 1 | Delta blood pressure [3]: 0 mmHg |

| SMILES | ED25 [1] [mg/kg] | other results |
| --- | --- | --- |
| COc1cc2c(cc1OC)-c1cc(Nc3ccc(C)c(C)c3)nc(=O)n1CC2 | 10 | – |
| COc1cc2c(cc1OC)-c1cc(=Nc3c(C)cc(C)cc3C)n(C(C)C)c(=O)n1CC2 | 0.1 | Delta blood pressure [7]: -34 mmHg |
| COc1cc2c(cc1OC)-c1cc(Nc3cc(C)cc(C)c3)nc(=O)n1CC2 | 3 | – |
| COc1cc2c(cc1OC)-c1cc(=Nc3c(Cl)cc(Cl)cc3Cl)n(C)c(=O)n1CC2 | 3 | Delta blood pressure [3]: -21 mmHg |
| COc1cc2c(cc1OC)-c1cc(N(CP(C)(C)=O)c3c(F)cccc3F)nc(=O)n1CC2 | 2.4 | Delta blood pressure [3]: 0 mmHg |
| COc1cc2c(cc1OC)-c1cc(Nc3ccc(O)cc3)nc(=O)n1CC2 | 10 | – |
| COc1cc2c(cc1OC)-c1cc(Nc3ccc(C)cc3C)nc(=O)n1CC2 | 1 | Delta blood pressure [3]: -41 mmHg |
| COc1cc2c(cc1OC)-c1cc(Nc3ccc(C)c(N)c3)nc(=O)n1CC2 | 2.4 | – |
| CCc1ccccc1Nc1cc2n(c(=O)n1)CCc1cc(OC)c(OC)cc1-2 | 10 | – |
| COc1ccc(OC)c(Nc2cc3n(c(=O)n2)CCc2cc(OC)c(OC)cc2-3)c1 | 50 | – |
| COc1cc2c(cc1OC)-c1cc(N(c3c(C)cc(C)cc3C)C(C)C)nc(=O)n1CC2 | 0.5 | Delta blood pressure [2]: -37 mmHg |
| COc1cc2c(cc1OC)-c1cc(Nc3ccccc3C(=O)O)nc(=O)n1CC2 | 50 | – |
| COc1cc2c(cc1OC)-c1cc(Nc3c(Cl)cccc3Cl)nc(=O)n1CC2 | 2 | – |
| CCCCN(c1cc2n(c(=O)n1)CCc1cc(OC)c(OC)cc1-2)c1c(C)cc(C)cc1C | 0.08 | – |
| COc1cc2c(cc1OC)-c1cc(Nc3c(C)cccc3C)nc(=O)n1CC2 | 0.1 | Delta blood pressure [2]: -27 mmHg |
| COc1cc2c(cc1OC)-c1cc(Nc3ccc(Cl)cc3)nc(=O)n1CC2 | 50 | – |
| COc1cc2c(cc1OC)-c1cc(N(C(C)=O)c3c(C)cc(C)cc3C)nc(=O)n1CC2 | 0.25 | LD50 [4]: 825 mg/kg; ED25 [5]: 0.25 mg/kg; Delta blood pressure [7]: -24 mmHg |
| COc1cc2c(cc1OC)-c1cc(=Nc3c(F)cccc3F)n(C)c(=O)n1CC2 | 0.5 | Delta blood pressure [7]: 0 mmHg |
| COc1cc2c(cc1OC)-c1cc(Nc3cccc(C(F)(F)F)c3)nc(=O)n1CC2 | 2 | – |
| N/N=c1\[nH][nH]/c(=N\N)c2ccccc12 [DIHYDRALAZINE] | 1 | Delta blood pressure [2]: -60 mmHg |
| Nc1cc(N2CCCCC2)nc(N)[n+]1[O-] [MINOXIDIL] | 1.2 | Delta blood pressure [2]: -51.2 mmHg |
